Assay results published in ChEMBL document CHEMBL1152248, “The 'Ethereal' nature of TLR4 agonism and antagonism in the AGP class of lipid A mimetics” (Bioorg Med Chem Lett, 2008).
Calls of active or inactive are those of the source. No cut-off for these calls is given here.

Tests used:
[1] = molecular target: T1, Toll-like receptor 4 (Homo sapiens, UniProt O00206); assay: Antagonist activity at TLR4 in human PBMC assessed as inhibition of LPS-stimulated TNFalpha production pre-incubated for 30 mins before LPS challenge measured after 18 hrs by ELISA; assay type: functional
Summary of the method: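 Adherence-isolated human monocytes were preincubated with compound for 30 min, then stimulated with 100 ng/mL E. coli LPS. Supernatant TNF-α was measured by ELISA after 18 h. IC50 was fitted with a four-parameter logistic dose–response model.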

[2] = molecular target: T1, Toll-like receptor 4; assay: Agonist activity at TLR4 in human PBMC assessed as induction of TNFalpha production after 18 hrs by sandwich ELISA; assay type: functional
Summary of the method: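 Human monocytes were isolated by 2 h adherence to tissue-culture plates. They were exposed to compound over a 0–10,000 range in 0.2% aq triethanolamine (TEOA) for 18 h. TNF-α in supernatants was measured by sandwich ELISA. Data are three replicate samples from one of three donors. ED50 was fitted with a four-parameter logistic dose–response model.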

[3] = tested on: Mus musculus; assay: Inhibition of LPS-induced serum TNFalpha production in iv dosed BALB/c mouse after 1.5 hrs by ELISA; assay type: functional, organism-based
Summary of the method: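 BALB/c mice (n = 3) were given 5 ng LPS iv, either alone or together with 0.2% TEOA vehicle or test compound. Serum was collected 1.5 h post-injection and TNF-α was measured by ELISA.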

[4] = tested on: Listeria monocytogenes; assay: Inhibition of CRX-527-mediated protection against Listeria monocytogenes infected iv dosed BALB/c mouse administered 2 days prior to bacterial challenge measured after 2 days; assay type: organism-based; settings: in vivo, 48 h
Summary of the method: (§1)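 BALB/c mice got AGP iv in 100 µL of 0.2% aq TEOA 2 days before iv challenge with 10^5 L. monocytogenes. Two days after challenge, splenic CFUs were counted by serial dilution of homogenates. Log10 relative protection is control-group log10 CFU/spleen minus test-group log10 CFU/spleen.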

[5] = tested on: Influenza A virus; assay: Protection against Influenza A/HK/68 virus infected BALB/c mouse assessed as survival at 5 mg/kg, intranasal administered 2 days prior to influenza challenge measured after 21 days; assay type: functional; settings: inhaled or nasal
Summary of the method: (§2)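 Female/male unspecified BALB/c mice, 8 per group, given compound intranasally in 0.2% aqueous triethanolamine vehicle 2 days before intranasal influenza challenge. Vehicle-only group as control. Read-out is percent survival, recorded over 21 days after viral challenge.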

[6] = tested on: Influenza A virus; assay: Protection against Influenza A/HK/68 virus infected BALB/c mouse assessed as survival at 0.5 mg/kg, intranasal administered 2 days prior to influenza challenge measured after 21 days; assay type: functional; settings: inhaled or nasal; summary of the method: as §2
[7] = tested on: Influenza A virus; assay: Protection against Influenza A/HK/68 virus infected BALB/c mouse assessed as survival at 0.05 mg/kg, intranasal administered 2 days prior to influenza challenge measured after 21 days; assay type: functional; settings: inhaled or nasal; summary of the method: as §2
[8] = tested on: Influenza A virus; assay: Protection against Influenza A/HK/68 virus infected BALB/c mouse assessed as survival at 0.005 mg/kg, intranasal administered 2 days prior to influenza challenge measured after 21 days; assay type: functional; settings: inhaled or nasal; summary of the method: as §2
[9] = tested on: Listeria monocytogenes; assay: Protection against Listeria monocytogenes infected iv dosed BALB/c mouse assessed as reduction in splenic bacteria administered 2 days prior to bacterial challenge measured after 2 days; assay type: functional, organism-based; summary of the method: as §1

T1 sequence (O00206 whole entry): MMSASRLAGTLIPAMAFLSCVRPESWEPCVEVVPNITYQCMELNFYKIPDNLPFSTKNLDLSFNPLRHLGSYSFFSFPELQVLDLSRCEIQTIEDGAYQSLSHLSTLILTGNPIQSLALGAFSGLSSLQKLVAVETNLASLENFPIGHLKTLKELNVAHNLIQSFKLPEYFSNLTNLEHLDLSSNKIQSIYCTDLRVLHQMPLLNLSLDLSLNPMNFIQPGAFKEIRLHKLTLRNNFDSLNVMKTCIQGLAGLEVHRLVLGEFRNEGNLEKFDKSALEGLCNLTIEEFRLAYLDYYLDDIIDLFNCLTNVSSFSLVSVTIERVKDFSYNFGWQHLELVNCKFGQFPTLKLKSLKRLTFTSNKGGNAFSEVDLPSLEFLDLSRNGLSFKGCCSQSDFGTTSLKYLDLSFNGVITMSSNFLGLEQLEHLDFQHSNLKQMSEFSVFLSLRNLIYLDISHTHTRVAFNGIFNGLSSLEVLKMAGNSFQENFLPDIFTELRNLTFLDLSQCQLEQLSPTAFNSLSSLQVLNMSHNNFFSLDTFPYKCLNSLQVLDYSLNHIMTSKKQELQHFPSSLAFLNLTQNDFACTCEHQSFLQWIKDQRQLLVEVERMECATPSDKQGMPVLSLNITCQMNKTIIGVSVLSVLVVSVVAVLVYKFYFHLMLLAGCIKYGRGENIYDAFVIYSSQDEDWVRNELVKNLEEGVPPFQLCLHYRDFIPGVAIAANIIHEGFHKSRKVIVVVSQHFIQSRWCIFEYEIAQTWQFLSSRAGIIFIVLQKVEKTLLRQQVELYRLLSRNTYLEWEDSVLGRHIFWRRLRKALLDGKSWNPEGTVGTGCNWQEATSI

Row | Compound | IC50 [1] | Activity [2] | Activity [3] | Activity [4] | Activity [1] | ED50 [2] | survival at 5 mg/kg [5] | survival at 0.5 mg/kg [6] | survival at 0.05 mg/kg [7] | survival at 0.005 mg/kg [8] | Activity [9]
1 | CCCCCCCCCCC[C@H](CC(=O)N[C@H]1[C@H](OC[C@H](NC(=O)C[C@@H](CCCCCCCCCCC)OC(=O)CCCCC)C(=O)O)O[C@H](CO)[C@@H](OP(=O)(O)O)[C@@H]1OC(=O)C[C@@H](CCCCCCCCCCC)OC(=O)CCCCC)OC(=O)CCCCC | 2.4 nM | inactive | Active | Dose-dependent effect |  |  |  |  |  |  | 
2 | CCCCCCCCCCC[C@H](CC(=O)N[C@H]1[C@H](OC[C@H](NC(=O)C[C@@H](CCCCCCCCCCC)OCCCCCCCCCC)C(=O)O)O[C@H](CO)[C@@H](OP(=O)(O)O)[C@@H]1OC(=O)C[C@@H](CCCCCCCCCCC)OCCCCCCCCCC)OCCCCCCCCCC |  |  |  |  | inactive | 0.17 nM | 100% | 80% | 60% | 20% | Active
3 | CCCCCCCCCCC[C@H](CC(=O)N[C@H]1[C@H](OC[C@H](NC(=O)C[C@@H](CCCCCCCCCCC)OC(=O)CCCCCCCCC)C(=O)O)O[C@H](CO)[C@@H](OP(=O)(O)O)[C@@H]1OC(=O)C[C@@H](CCCCCCCCCCC)OC(=O)CCCCCCCCC)OC(=O)CCCCCCCCC |  |  |  |  | inactive | 0.39 nM | 100% | 70% | 70% | 30% | Active
4 | CCCCCCCCCCC[C@H](CC(=O)N[C@H]1[C@H](OC[C@H](NC(=O)C[C@@H](CCCCCCCCCCC)OCCCCCC)C(=O)O)O[C@H](CO)[C@@H](OP(=O)(O)O)[C@@H]1OC(=O)C[C@@H](CCCCCCCCCCC)OCCCCCC)OCCCCCC | 5.3 nM | inactive | inactive | Not Active |  |  |  |  |  |  | 
